# Results published in PubChem BioAssay.
# Calls of active or inactive are those of the source.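 Rule for the calls, unless noted: active = NADPH fluorescence slope more negative than the mean of all samples by about 3 SD, 99.7% confidence; inactive = the rest.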
# Experiments:
# [1] = inhibitors of TNFa-induced NFkB p65 translocation, primary screen, imaging, HUVEC, MLSMR starter and 10KST1 sets (AID 438;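 active = inhibition above 20% together with a positive visual image hit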;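 note: compound added about 3h40 before a 20 min TNFalpha stimulation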;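 for inhibition: signal is the nuclear over cytoplasmic p65 intensity ratio per well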); details: HUVEC TNFa-induced p65 nuclear translocation; cell count: measured here: nuclei count (cytotoxicity indicator), at 2.08 µM unless noted; inhibition: at 2 µM, stronger effect = higher value unless noted
# [2] = endothelial E-selectin expression blockers – imaging, HUVEC, immunofluorescence, MLSMR starter and 10KST1 sets, primary screen (AID 487;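 active = visually confirmed hit in the image check and inhibition above 20%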;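 for inhibition: signal is fraction of cell area covered by stained E-selectin grains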;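 for nuclei count: 100% = median nuclei count of all wells on the same plate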); details: HUVEC TNFalpha-induced E-selectin immunofluorescence imaging, at 2 µM; inhibition: stronger effect = higher value; nuclei count: measured here: cell number, toxicity
# [3] = Primary imaging screen for DUSP6 inhibitors that restore phospho-Erk in transfected HeLa cells, chemical complementation (AID 609;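 active = compounds giving at least 50% inhibition in the cell-based MKP-3 phosphatase rescue imaging test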;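 for inhibition: phospho-Erk level distribution per well compared with pooled transfected vehicle control wells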); details: HeLa MKP-3 transfected, phospho-Erk imaging KS statistic, at 10 µM
# [4] = molecular target: Dual specificity protein phosphatase 6 (Homo sapiens) (UniProt Q16828); assay: as above; details: HeLa MKP-3 transfected, phospho-Erk imaging KS statistic, at 10 µM, stronger effect = higher value
# [5] = molecular target: Voltage-gated potassium channel subunit beta-2 (Rattus norvegicus) (UniProt P62483); assay: inhibitors of rat Kvbeta2 reductase activity – biochemical, NADPH fluorescence, primary screen (AID 622;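 active = fluorescence slope higher than the sample average by over 3 SD, cut at about -0.22 in these data, passing the limit was not always enough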;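 note: slope of raw intensity against log time taken from 70 to 1610 s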); details: recombinant KvBeta, 4-cyanobenzaldehyde reduction, at 10 µM, stronger effect = higher value
# [6] = molecular target: Voltage-gated potassium channel subunit beta-2 (Rattus norvegicus) (UniProt P62483); assay: enhancers of rat Kvbeta2 NADPH turnover – biochemical, NADPH fluorescence, primary screen (AID 623); details: Recombinant KvBeta, NADPH fluorescence decrease slope, 10 min; at 10 µM; stronger effect = lower value;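 note: fluorescence intensity change per second fitted from 20 to 320 s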
# [7] = molecular target: Alpha-2C adrenergic receptor (Homo sapiens) (UniProt P18825); assay: compounds altering alpha2C-coupled GIRK flux – cell-based, HEK293 alpha2C/GIRK1/2, thallium flux, primary screen (AID 624;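 active = fluorescence slope after compound addition differing from the mean of all screened samples at 99.7% confidence, in either direction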;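 note: slope of fluorescence ratio to pre-addition baseline per second over 15 to 24 s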); details: thallium flux BTC fluorescence, at 10 µM, actives lie on both sides
# [8] = inhibitors of larval lipid processing in zebrafish, primary screen, whole organism, PED6 fluorescence, gall bladder and intestine (AID 686;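 active = a full or partial loss of lipid-probe fluorescence in the fish gall bladder, intestine or both, judged by eye; inactive = no fluorescence loss, or compound toxic to the fish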;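 note: larvae 5 to 7 days old with five fish per well; signal comes from phospholipase A2 cleavage of quenched PED6 carried via bile; overnight exposure to compound and PED6 before scoring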); details: Zebrafish larvae PED6 lipid processing, fluorescence scoring
# In short: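 Doses: 20 µM single dose. Test system: live zebrafish larvae aged 5-7 days, whole organism. Quantity: five larvae per well. Measured by: By-eye fluorescence microscopy. Reagent: ingested quenched lipid PED6 at 100 nM. Read-out: visual per-well fluorescence inhibition score. Times: overnight exposure of larvae to compound plus PED6.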
# [9] = loss of swimming-algae plug formation – whole organism, Chlamydomonas reinhardtii, WT vs cilia-less mutant, absorbance, 96-well, primary screen (AID 463189;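 active = inhibition at or above 50% relative to wild type and mutant plate controls; inactive = inhibition below 50%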;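 note: 0% = wild type cc124 cells in DMSO and 100% = ciliumless bld1 mutant cells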); details: Chlamydomonas reinhardtii gravitaxis, OD600 absorbance, 2 days; at 10 µM; stronger effect = higher value
# [10] = molecular target: Muscarinic acetylcholine receptor M4 (Homo sapiens) (UniProt P08173); assay: M4-linked GIRK flux change, two-sided – cell-based, HEK293 M4/GIRK, thallium flux, BTC-AM, M4 allosteric agonist project, primary screen (AID 625;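 active = fluorescence slope after compound addition differing from the mean of all tested samples at 99.7% confidence, mostly higher but some lower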;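 note: thallium influx through GIRK channels coupled to M4 in HEK293 cells with BTC-AM dye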); details: at 10 µM, actives lie on both sides
# In short: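 Assay system: HEK293 cells with M4 receptor and GIRK channels / Controls: carbachol and DMSO controls / Schedule: 1 h dye loading, 2 min kinetic read / Technique: kinetic fluorescence with BTC-AM dye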
# [11] = measured here: cell density z-score
# [12] = measured here: nuclear c-Myc green intensity z-score
# [13] = measured here: nuclear pErk red intensity z-score, stronger effect = higher value
# Alpha-2C adrenergic receptor (Homo sapiens), sequence (P18825 whole entry, looked up): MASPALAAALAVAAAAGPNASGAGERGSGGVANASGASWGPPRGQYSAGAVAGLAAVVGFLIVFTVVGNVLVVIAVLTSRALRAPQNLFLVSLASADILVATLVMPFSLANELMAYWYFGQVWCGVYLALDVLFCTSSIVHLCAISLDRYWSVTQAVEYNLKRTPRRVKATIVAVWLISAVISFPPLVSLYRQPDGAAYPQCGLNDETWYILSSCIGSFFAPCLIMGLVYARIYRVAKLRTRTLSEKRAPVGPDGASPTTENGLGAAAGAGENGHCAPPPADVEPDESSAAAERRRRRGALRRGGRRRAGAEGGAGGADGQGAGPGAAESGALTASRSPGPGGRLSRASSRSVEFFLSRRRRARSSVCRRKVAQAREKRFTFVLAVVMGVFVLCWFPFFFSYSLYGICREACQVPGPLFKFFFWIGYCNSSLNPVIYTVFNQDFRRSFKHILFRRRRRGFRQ
# Dual specificity protein phosphatase 6 (Homo sapiens), sequence (Q16828 whole entry, looked up): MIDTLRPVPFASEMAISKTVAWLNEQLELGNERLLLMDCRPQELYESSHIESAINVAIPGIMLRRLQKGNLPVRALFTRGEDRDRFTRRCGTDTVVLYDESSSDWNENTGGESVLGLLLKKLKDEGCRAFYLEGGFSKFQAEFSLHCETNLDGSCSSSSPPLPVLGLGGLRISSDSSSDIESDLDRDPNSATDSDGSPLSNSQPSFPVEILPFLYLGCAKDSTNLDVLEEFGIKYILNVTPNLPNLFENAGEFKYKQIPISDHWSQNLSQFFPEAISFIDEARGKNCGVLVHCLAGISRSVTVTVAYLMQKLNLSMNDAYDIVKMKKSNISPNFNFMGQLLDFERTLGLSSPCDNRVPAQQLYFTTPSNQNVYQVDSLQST
# Voltage-gated potassium channel subunit beta-2 (Rattus norvegicus), sequence (P62483 whole entry, looked up): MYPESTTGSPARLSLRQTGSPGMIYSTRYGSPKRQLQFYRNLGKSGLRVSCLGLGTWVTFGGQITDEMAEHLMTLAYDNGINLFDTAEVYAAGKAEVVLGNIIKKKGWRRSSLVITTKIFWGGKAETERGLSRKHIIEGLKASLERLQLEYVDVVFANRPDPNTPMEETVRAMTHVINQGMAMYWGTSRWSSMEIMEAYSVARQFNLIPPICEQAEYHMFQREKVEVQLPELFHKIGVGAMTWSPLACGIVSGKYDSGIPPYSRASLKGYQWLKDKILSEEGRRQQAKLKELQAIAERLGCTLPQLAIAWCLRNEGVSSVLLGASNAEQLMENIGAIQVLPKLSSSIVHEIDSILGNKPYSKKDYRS
# Muscarinic acetylcholine receptor M4 (Homo sapiens), sequence (P08173 whole entry, looked up): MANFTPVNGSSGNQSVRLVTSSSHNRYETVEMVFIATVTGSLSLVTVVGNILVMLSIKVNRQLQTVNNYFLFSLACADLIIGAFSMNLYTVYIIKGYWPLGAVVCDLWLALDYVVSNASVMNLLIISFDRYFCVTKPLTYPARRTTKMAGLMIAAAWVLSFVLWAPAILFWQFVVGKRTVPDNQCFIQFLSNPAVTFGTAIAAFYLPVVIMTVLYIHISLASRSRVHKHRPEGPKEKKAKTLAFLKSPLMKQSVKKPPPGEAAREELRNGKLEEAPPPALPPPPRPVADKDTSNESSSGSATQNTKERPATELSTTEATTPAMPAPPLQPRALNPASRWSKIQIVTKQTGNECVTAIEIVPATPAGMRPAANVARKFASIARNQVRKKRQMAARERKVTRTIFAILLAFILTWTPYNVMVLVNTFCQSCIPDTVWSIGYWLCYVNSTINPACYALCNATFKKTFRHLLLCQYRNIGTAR
SMILES,cell count [1],inhibition [1],inhibition [2],nuclei count [2],"z-score [3, 11]","z-score [3, 12]","z-score [3, 13]",inhibition [4],fluorescence slope [5],NADPH fluorescence slope [6],slope [7],outcome [8],inhibition [9],fluorescence slope [10]
Cc1c(N=Cc2c(O)n(CCc3ccccc3)c(=O)[nH]c2=O)c(=O)n(-c2ccccc2)n1C,613,-20.6% (inactive),-12.1% (inactive),104%,1.02,-1.15,-0.939,14.4% (inactive),-0.465 (inactive),-1.6e-05 (inactive),0.00632 (inactive),inactive,41.8% (inactive),
CCOc1ccc(Cc2c(O)[nH]c(=O)[nH]c2=O)cc1,618,-8.4% (inactive),-94.6% (inactive),180%,-2.58,1.33,1.61,3.56% (inactive),-0.34 (inactive),-3.4e-06 (inactive),0.00464 (inactive),inactive,18.5% (inactive),
CC(=C1C(=O)c2ccccc2C1=O)N1CCN(CCN=Cc2c(O)n(C)c(=O)n(C)c2=O)CC1,584,-2.8% (inactive),-90.4% (inactive),138%,-0.147,0.321,0.747,1.98% (inactive),-0.482 (inactive),-2e-05 (inactive),0.00537 (inactive),inactive,18.5% (inactive),
C/C(Cl)=C/CC1(CN2CCCC2=O)C(=O)NC(=O)NC1=O,584,-2.5% (inactive),-26.8% (inactive),102%,-1.18,1.93,0.656,-3.98% (inactive),-0.484 (inactive),-0.000274 (inactive),0.00947 (inactive),inactive,-13.6% (inactive),
CC(=O)OC1N=C(c2ccccc2)c2ccccc2NC1=O (configuration not stated),428,-3.5% (inactive),14.8% (inactive),88.8%,0.0297,-1.27,-0.528,6.04% (inactive),-0.509 (inactive),-5.2e-06 (inactive),0.00675 (inactive),inactive,12.3% (inactive),
CCOc1ccc(-n2c(O)c(C=Nc3ccc(N(CC)CC)cc3)c(=O)[nH]c2=O)cc1,366,-4.7% (inactive),-63.9% (inactive),138%,0.258,-1.14,0.567,14% (inactive),-0.361 (inactive),-0.000118 (inactive),-0.0068 (active),inactive,-4.04% (inactive),
CC1(C)CC(n2[nH]c(=O)c3c2NC(=O)CSC3c2ccccc2)CCO1 (configuration not stated),532,10.5% (inactive),-152% (inactive),128%,-0.163,0.684,-0.467,1.75% (inactive),-0.501 (inactive),-2.3e-05 (inactive),0.00596 (inactive),inactive,-16.8% (inactive),
CCCCOCCCn1c(N)c(C(=O)OCCOC)c2nc3ccccc3nc21,525,-11.4% (inactive),-48% (inactive),152%,-0.11,-0.345,0.203,15.5% (inactive),-0.052 (inactive),-3.5e-06 (inactive),0.00403 (inactive),inactive,29.3% (inactive),
CCCCCCn1c(O)c(C=NCCCn2ccnc2)c(=O)[nH]c1=O,654,-20.1% (inactive),13.9% (inactive),134%,1.42,-1.88,-0.817,2.71% (inactive),-0.5 (inactive),-2e-06 (inactive),0.0065 (inactive),inactive,13.6% (inactive),
CC1(C)CC(=O)C(C=NCCN2CCN(C(=O)Cc3ccc(F)cc3)CC2)=C(O)C1,580,5.6% (inactive),-57.7% (inactive),140%,0.866,1.58,-0.927,17.8% (inactive),-0.481 (inactive),-3.6e-05 (inactive),0.00584 (inactive),inactive,-8.15% (inactive),
COc1cccc(CN2CCN(C(=O)COc3ccc4ccccc4c3)CC2)c1,430,-6% (inactive),-195% (inactive),210%,-0.132,-0.0858,-0.507,11% (inactive),-0.354 (inactive),-4.1e-06 (inactive),0.00527 (inactive),inactive,16.5% (inactive),
COCC(C)OC(=O)c1c(N)n(Cc2ccco2)c2nc3ccccc3nc12 (configuration not stated),433,-9.3% (inactive),-115% (inactive),147%,-0.578,0.931,-0.00965,-11.9% (inactive),-0.0512 (inactive),-2.8e-07 (inactive),0.0047 (inactive),inactive,7.25% (inactive),
CCCCCCn1c(O)c(C=NCCN2CCCCC2)c(=O)[nH]c1=O,667,-17.9% (inactive),-47.5% (inactive),141%,0.204,-1.24,-1.39,12.7% (inactive),-0.423 (inactive),-2.4e-06 (inactive),0.00602 (inactive),inactive,12.8% (inactive),
O=C1C2CCN(CC2)[C@@H]1Cc1ccc2ccccc2c1O,542,-18.4% (inactive),-159% (inactive),135%,0.277,-1,-0.726,9.91% (inactive),-0.498 (inactive),-6.4e-05 (inactive),0.00747 (inactive),inactive,9.49% (inactive),
O=C1c2ccccc2C(=O)N1Cc1nc2ccccc2c(=O)n1-c1cccnc1,485,-17.5% (inactive),13.6% (inactive),113%,-1.74,-0.21,1.85,-4.27% (inactive),-0.469 (inactive),-1.2e-05 (inactive),0.00521 (inactive),inactive,6.55% (inactive),
COc1ccc(Cn2c(O)c(C=NCCCn3ccnc3)c(=O)[nH]c2=O)cc1,466,-0.7% (inactive),54% (inactive),81.9%,-1.17,0.328,0.929,4.25% (inactive),-0.443 (inactive),-1.5e-05 (inactive),0.00461 (inactive),inactive,-4.22% (inactive),
O=c1[nH]c(=O)n(Cc2ccccc2)c(O)c1C=NCCN1CCNCC1,548,-7.6% (inactive),-71.4% (inactive),125%,-0.72,0.623,-0.0503,7.93% (inactive),-0.51 (inactive),-3.8e-05 (inactive),0.00654 (inactive),inactive,-6.44% (inactive),
COCCOC(=O)C1=C(N)Oc2c(c(=O)oc3ccccc23)[C@@]12C(=O)Nc1ccccc12,600,-9.7% (inactive),-14.5% (inactive),105%,0.613,0.851,-1.5,-2.29% (inactive),-0.499 (inactive),2.1e-05 (inactive),0.00465 (inactive),inactive,-16.3% (inactive),
CCN(CC)c1ccc(N=Cc2c(O)n(-c3ccccc3C)c(=O)[nH]c2=O)cc1,337,3.8% (inactive),-48.3% (inactive),172%,-0.126,0.959,0.0511,7.01% (inactive),-0.394 (inactive),-0.000163 (inactive),0.00909 (inactive),inactive,24.7% (inactive),
Cc1c(N=Cc2c(O)n(Cc3ccco3)c(=O)[nH]c2=O)c(=O)n(-c2ccccc2)n1C,591,-1.8% (inactive),-156% (inactive),133%,0.39,0.06,-0.372,11.4% (inactive),-0.492 (inactive),-0.000124 (inactive),,inactive,11.7% (inactive),0.00411 (inactive)
CCN(CC)CCN=Cc1c(O)n(CCc2ccccc2)c(=O)[nH]c1=O,479,7.8% (inactive),-1.8% (inactive),88.8%,0.714,-0.47,-1.29,28% (inactive),-0.368 (inactive),9.5e-06 (inactive),0.00625 (inactive),inactive,-6.45% (inactive),
CCOC(=O)[C@@]1(C#N)[C@@H]2C=CC(C(N)=O)=CN2[C@@H](C(N)=O)[C@@H]1c1cccc(Cl)c1,359,-11.1% (inactive),-137% (inactive),133%,1.68,-1.47,-0.2,11.4% (inactive),-0.368 (inactive),-1e-05 (inactive),0.00498 (inactive),inactive,24.1% (inactive),
COc1cccc(-n2c(O)c(C=NCCN3CCOCC3)c(=O)[nH]c2=O)c1,512,-1.1% (inactive),-10.1% (inactive),92.8%,-1.1,2.1,0.315,-5.26% (inactive),-0.386 (inactive),-1.1e-05 (inactive),0.00613 (inactive),inactive,-13% (inactive),
CCCc1nc2ccccc2c(=O)n1-c1ccccc1OC,587,-5.2% (inactive),-140% (inactive),134%,-0.589,-0.508,-0.325,-4.78% (inactive),-0.375 (inactive),-2e-05 (inactive),0.00541 (inactive),inactive,-2.29% (inactive),
